ChEMBL document CHEMBL2375304, “Synthesis and anticancer activity of novel 2-pyridyl hexahyrocyclooctathieno[2,3-d]pyrimidine derivatives” (2013)

Key:
Type in all cases: functional
NCI-H322M = assay: Growth inhibition of human NCI-H322M cells at 10^-5 M after 48 hrs by Sulforhodamine B assay relative to control; conditions: read-out: GI
Outline: (§1)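 Single-dose primary screen at 10⁻⁵ M across 49 lines. Cells were plated 24 h beforehand, with a TCA-fixed time-zero plate, then exposed 48 h at 37 °C, 5% CO2. Cells were fixed with cold TCA, stained with SRB and read at 515 nm. Percent growth was calculated against time-zero and untreated-control absorbances.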

COLO 205 = assay: Growth inhibition of human COLO205 cells at 10^-5 M after 48 hrs by Sulforhodamine B assay relative to control; conditions: COLO 205, 48 h, read-out: GI
Outline: (§2)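 Single-dose screen at 10⁻⁵ M. Cells are preincubated 24 h at 37 °C in 5% CO2, then exposed to the compound, diluted from a DMSO stock into medium with gentamicin, for 48 h. Adherent cells are fixed with cold TCA (final 10%) and suspension cells with TCA (final 16%). Cells are stained with 0.4% SRB in 1% acetic acid and bound dye is read at 515 nm. Percent growth inhibition is taken against control wells and time-zero plates.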

U-251 = assay: Growth inhibition of human U251 cells at 10^-5 M after 48 hrs by Sulforhodamine B assay relative to control; conditions: U-251, 48 h, read-out: GI
Outline: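 Single-dose stage: compound tested at 10⁻⁵ M in the 49-cell-line panel. Cells grew 24 h at 37 °C, 5% CO₂ before drug addition. Drug stock was in DMSO at 400-fold, diluted in medium with gentamicin. After 48 h exposure, adherent cells were fixed with cold TCA (10% final) and stained with 0.4% SRB in 1% acetic acid. Dye was solubilized in 10 mM Tris, read at 515 nm. Growth percentage was taken relative to untreated control and time-zero plates.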

SN12C = assay: Growth inhibition of human SN12C cells at 10^-5 M after 48 hrs by Sulforhodamine B assay relative to control; conditions: read-out: GI; outline: as §1
HCT-15 = assay: Growth inhibition of human HCT15 cells at 10^-5 M after 48 hrs by Sulforhodamine B assay relative to control; conditions: HCT-15, 48 h, read-out: GI; outline: as §2
MDA-MB-435 = assay: Growth inhibition of human MDA-MB-435 cells at 10^-5 M after 48 hrs by Sulforhodamine B assay relative to control; conditions: MDA-MB-435, 48 h, read-out: GI; outline: as §2
HL-60(TB) [1] = assay: Growth inhibition of human HL-60(TB) cells at 10^-5 M after 48 hrs by Sulforhodamine B assay relative to control; conditions: HL-60, 48 h, read-out: GI
Outline: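 First-stage single-dose screen at 10⁻⁵ M. Cells pre-incubated 24 h at 37 °C, 5% CO2, then exposed to drug for 48 h. Settled cells fixed with TCA (final 16%), SRB-stained and read at 515 nm. Percentage growth inhibition is derived from treated, untreated control and time-zero absorbances.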

OVCAR-3 = assay: Growth inhibition of human OVCAR3 cells at 10^-5 M after 48 hrs by Sulforhodamine B assay relative to control; conditions: OVCAR-3, 48 h, read-out: GI; outline: as §1
RPMI-8226 = assay: Growth inhibition of human RPMI8226 cells at 10^-5 M after 48 hrs by Sulforhodamine B assay relative to control; conditions: RPMI-8226, 48 h, read-out: GI; outline: as §1
KM12 = assay: Growth inhibition of human KM12 cells after 48 hrs by Sulforhodamine B assay; conditions: KM12, 48 h
Outline: (§3)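 Five-concentration SRB assay using 10-fold or ½-log serial dilutions from a DMSO stock. Exposure is 48 h at 37 °C in 5% CO2 after 24 h preincubation. TCA fixation is followed by SRB staining and a reading at 515 nm. Percentage growth is computed from time-zero, control and treated absorbances. GI50 is the concentration where [(Ti−Tz)/(C−Tz)]×100 = 50, read from the plot against log concentration.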

A549 = assay: Growth inhibition of human A549/ATCC cells after 48 hrs by Sulforhodamine B assay; conditions: A549, 48 h; outline: as §3
OVCAR-5 = assay: Growth inhibition of human OVCAR5 cells after 48 hrs by Sulforhodamine B assay; conditions: OVCAR-5, 48 h
Outline: (§4)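 Cells were preincubated 24 h at 37 °C, 5% CO2, and a time-zero plate was TCA-fixed. Five concentrations were made by serial dilution from a DMSO stock (400-fold the top concentration) and incubated 48 h. Adherent cells were fixed with 10% final TCA and suspension cells with 16%. Plates were stained with 0.4% SRB and read at 515 nm. GI50 is the concentration giving 50% reduction in net protein increase versus control.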

DU-145 = assay: Growth inhibition of human DU145 cells after 48 hrs by Sulforhodamine B assay; conditions: DU-145, 48 h; outline: as §3
HL-60(TB) [2] = assay: Growth inhibition of human HL-60(TB) cells after 48 hrs by Sulforhodamine B assay; conditions: HL-60, 48 h
Outline: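 Suspension cells pre-incubated 24 h at 37 °C, 5% CO2 before drug addition, with a time-zero plate fixed then. DMSO stocks diluted in medium with gentamicin to five concentrations (10-fold or ½-log steps); 48 h exposure. Settled cells fixed with TCA (final 16%), stained with SRB, dye dissolved in 10 mM Tris base, read at 515 nm. GI50 solved from [(Ti−Tz)/(C−Tz)]×100 = 50.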

SW-620 = assay: Growth inhibition of human SW620 cells after 48 hrs by Sulforhodamine B assay; conditions: SW-620, 48 h; outline: as §4
CAKI-1 = assay: Growth inhibition of human CAKI-1 cells after 48 hrs by Sulforhodamine B assay; conditions: CAKI-1, 48 h; outline: as §3
NCI-H226 = assay: Growth inhibition of human NCI-H226 cells after 48 hrs by Sulforhodamine B assay; conditions: NCI-H226, 48 h; outline: as §4
TK-10 = assay: Growth inhibition of human TK10 cells after 48 hrs by Sulforhodamine B assay; conditions: TK-10, 48 h
Outline: (§5)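 Five-concentration stage in the […]-cell-line panel, using 10-fold or ½-log serial dilutions made from a DMSO stock (400-fold). Cells were preincubated 24 h at 37 °C, then drug-exposed 48 h. A time-zero plate was fixed with TCA at dosing, adherent cells were fixed with cold TCA (10% final), and protein was stained with SRB, absorbance 515 nm. GI50 was where [(Ti−Tz)/(C−Tz)]×100 = 50, from the percent growth vs log concentration plot, expressed as log10 GI50.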

IGROV-1 = assay: Growth inhibition of human IGROV1 cells after 48 hrs by Sulforhodamine B assay; conditions: IGROV-1, 48 h; outline: as §3
UACC-257 = assay: Growth inhibition of human UACC257 cells after 48 hrs by Sulforhodamine B assay; conditions: UACC-257, 48 h; outline: as §5
SNB-75 = assay: Growth inhibition of human SNB75 cells after 48 hrs by Sulforhodamine B assay; conditions: SNB-75, 48 h; outline: as §4
786-0 = assay: Growth inhibition of human 786-0 cells after 48 hrs by Sulforhodamine B assay; conditions: 786-0, 48 h; outline: as §3
HOP-92 = assay: Growth inhibition of human HOP92 cells after 48 hrs by Sulforhodamine B assay; conditions: HOP-92, 48 h; outline: as §3
SF-295 = assay: Growth inhibition of human SF295 cells at 10^-5 M after 48 hrs by Sulforhodamine B assay relative to control; conditions: SF-295, 48 h, read-out: GI; outline: as §1

Row | Compound | inhibition of growth at 10 µM (NCI-H322M) [%] | inhibition of growth at 10 µM (COLO 205) [%] | inhibition of growth at 10 µM (U-251) [%] | inhibition of growth at 10 µM (SN12C) [%] | inhibition of growth at 10 µM (HCT-15) [%] | inhibition of growth at 10 µM (MDA-MB-435) [%] | inhibition of growth at 10 µM (HL-60(TB) [1]) [%] | inhibition of growth at 10 µM (OVCAR-3) [%] | inhibition of growth at 10 µM (RPMI-8226) [%] | GI50 (KM12) [µM] | GI50 (A549) [µM] | GI50 (OVCAR-5) [µM] | GI50 (DU-145) [µM] | GI50 (HL-60(TB) [2]) [µM] | GI50 (SW-620) [µM] | GI50 (CAKI-1) [µM] | GI50 (NCI-H226) [µM] | GI50 (TK-10) [µM] | GI50 (IGROV-1) [µM] | GI50 (UACC-257) [µM] | also measured
1 | Clc1nc(-c2ccccn2)nc2sc3c(c12)CCCCCC3 | 15.5 | -14.6 | 2.82 | 15.1 | 15.8 | 8.64 | 3.98 | -7.89 | 4.46 | – | – | – | – | – | – | – | – | – | – | – | –
2 | O=c1[nH]c(-c2ccncc2)nc2sc3c(c12)CCCCCC3 | – | – | – | – | – | – | – | – | – | > 100 | > 100 | > 100 | > 100 | > 100 | > 100 | > 100 | > 100 | > 100 | > 100 | > 100 | GI50 (SNB-75): 2.69 µM; GI50 (786-0): > 100 µM; GI50 (HOP-92): > 100 µM
3 | NNc1nc(-c2ccccn2)nc2sc3c(c12)CCCCCC3 | – | – | – | – | – | – | – | – | – | 6.46 | 3.16 | 8.71 | 9.55 | 4.47 | 4.57 | 0.575 | 10.2 | 9.12 | 4.17 | 6.61 | GI50 (SNB-75): 12.6 µM; GI50 (786-0): 5.62 µM; GI50 (HOP-92): 3.55 µM
4 | c1ccc(N2CCN(c3nc(-c4ccccn4)nc4sc5c(c34)CCCCCC5)CC2)cc1 | 17.7 | 26.3 | 37.1 | 28.9 | 41.4 | 34.2 | – | 27 | 57.5 | – | – | – | – | – | – | – | – | – | – | – | inhibition of growth at 10 µM (SF-295): 54.8%
5 | c1cc(-c2nc(N3CCOCC3)c3c4c(sc3n2)CCCCCC4)ccn1 | -14.3 | -0.84 | 21.9 | 19.3 | 20.8 | 0.03 | 24.6 | 15.4 | 32.2 | – | – | – | – | – | – | – | – | – | – | – | inhibition of growth at 10 µM (SF-295): 19.5%
6 | CN1CCN(c2nc(-c3ccccn3)nc3sc4c(c23)CCCCCC4)CC1 | 1.03 | 0.37 | 8.31 | 3.33 | 2.35 | 4.89 | 4.37 | -5.6 | 12.4 | – | – | – | – | – | – | – | – | – | – | – | inhibition of growth at 10 µM (SF-295): 13.8%
7 | O=c1[nH]c(-c2ccccn2)nc2sc3c(c12)CCCCCC3 | – | – | – | – | – | – | – | – | – | 4.07 | 2.57 | 91.2 | 6.76 | 3.39 | 4.9 | 3.31 | > 100 | > 100 | 3.98 | > 100 | GI50 (SNB-75): 85.1 µM; GI50 (786-0): 5.62 µM; GI50 (HOP-92): 3.89 µM
